In ChEMBL document CHEMBL1148191, “2-Hydroxymethyl-3,4-dihydroxy-6-methyl-pyrrolidine (6-deoxy-DMDP), an alkaloid beta-mannosidase inhibitor from seeds of Angylocalyx pynaertii” (J Nat Prod, 1993):
Active and inactive are the calls of the source. No cut-off for these calls is given here.

Legend:
Canavalia ensiformis = assay: Inhibition of jack beans alpha-mannosidase
Method in brief: (§1)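 Commercial arylglycosidases, with α-L-fucosidase from bovine kidney. Activity was measured colorimetrically as p-nitrophenol released from the matching p-nitrophenyl glycoside substrate.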

Saccharomyces cerevisiae = assay: Inhibition of yeast alpha-glucosidase; method in brief: as §1
Prunus dulcis = assay: Inhibition of almonds beta-glucosidase; method in brief: as §1
[1] = biological target: T1, Beta-galactosidase (Bos taurus) (UniProt Q58D55); assay: Inhibition of bovine liver beta-galactosidase; method in brief: as §1
T1 sequence (whole entry): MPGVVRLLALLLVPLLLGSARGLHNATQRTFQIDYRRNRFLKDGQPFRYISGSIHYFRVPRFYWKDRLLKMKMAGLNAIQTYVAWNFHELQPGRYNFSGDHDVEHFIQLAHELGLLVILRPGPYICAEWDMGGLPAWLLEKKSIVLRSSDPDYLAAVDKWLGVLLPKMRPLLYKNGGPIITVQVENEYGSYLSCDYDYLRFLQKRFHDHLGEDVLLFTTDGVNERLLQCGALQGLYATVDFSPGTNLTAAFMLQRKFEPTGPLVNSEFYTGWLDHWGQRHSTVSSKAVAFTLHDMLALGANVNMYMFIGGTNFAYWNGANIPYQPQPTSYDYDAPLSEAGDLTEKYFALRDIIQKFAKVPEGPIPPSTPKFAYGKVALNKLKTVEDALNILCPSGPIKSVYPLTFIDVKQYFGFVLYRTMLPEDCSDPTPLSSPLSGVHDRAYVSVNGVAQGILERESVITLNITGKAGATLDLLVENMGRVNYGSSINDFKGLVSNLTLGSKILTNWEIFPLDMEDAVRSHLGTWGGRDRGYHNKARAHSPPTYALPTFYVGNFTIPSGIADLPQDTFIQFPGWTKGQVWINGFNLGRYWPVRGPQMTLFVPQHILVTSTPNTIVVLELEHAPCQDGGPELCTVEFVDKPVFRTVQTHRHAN

Aspergillus niger = assay: Inhibition of Aspergillus niger alpha-galactosidase; method in brief: as §1
[2] = biological target: T2, Exo-1,4-beta-xylosidase xlnD (Aspergillus niger) (UniProt O00089); assay: Inhibition of Aspergillus niger beta-xylosidase; method in brief: as §1
T2 sequence (whole entry): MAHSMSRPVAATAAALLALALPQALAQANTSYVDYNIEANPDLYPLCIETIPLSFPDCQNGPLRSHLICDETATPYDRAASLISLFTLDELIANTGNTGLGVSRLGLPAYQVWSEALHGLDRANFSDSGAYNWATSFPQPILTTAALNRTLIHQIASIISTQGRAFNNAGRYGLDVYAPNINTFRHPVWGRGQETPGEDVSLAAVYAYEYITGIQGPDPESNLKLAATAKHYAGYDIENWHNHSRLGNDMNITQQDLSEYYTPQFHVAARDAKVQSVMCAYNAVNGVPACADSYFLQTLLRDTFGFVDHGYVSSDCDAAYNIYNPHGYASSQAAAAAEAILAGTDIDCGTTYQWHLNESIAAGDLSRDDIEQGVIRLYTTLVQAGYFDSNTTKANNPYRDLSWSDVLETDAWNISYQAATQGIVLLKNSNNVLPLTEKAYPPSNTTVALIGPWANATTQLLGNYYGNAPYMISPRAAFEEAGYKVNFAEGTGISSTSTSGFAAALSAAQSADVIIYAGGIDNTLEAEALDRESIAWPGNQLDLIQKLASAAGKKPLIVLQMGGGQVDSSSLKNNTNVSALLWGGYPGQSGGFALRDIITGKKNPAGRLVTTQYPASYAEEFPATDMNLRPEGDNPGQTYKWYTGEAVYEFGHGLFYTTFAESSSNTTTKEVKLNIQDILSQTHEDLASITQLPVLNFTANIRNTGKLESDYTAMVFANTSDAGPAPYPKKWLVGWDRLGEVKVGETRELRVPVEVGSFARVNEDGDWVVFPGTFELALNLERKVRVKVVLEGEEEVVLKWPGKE

[3] = biological target: T3, Beta-mannosidase A (Aspergillus niger) (UniProt Q9UUZ3); assay: Inhibition of Aspergillus niger beta-mannosidase at 380 uM
T3 sequence (whole entry): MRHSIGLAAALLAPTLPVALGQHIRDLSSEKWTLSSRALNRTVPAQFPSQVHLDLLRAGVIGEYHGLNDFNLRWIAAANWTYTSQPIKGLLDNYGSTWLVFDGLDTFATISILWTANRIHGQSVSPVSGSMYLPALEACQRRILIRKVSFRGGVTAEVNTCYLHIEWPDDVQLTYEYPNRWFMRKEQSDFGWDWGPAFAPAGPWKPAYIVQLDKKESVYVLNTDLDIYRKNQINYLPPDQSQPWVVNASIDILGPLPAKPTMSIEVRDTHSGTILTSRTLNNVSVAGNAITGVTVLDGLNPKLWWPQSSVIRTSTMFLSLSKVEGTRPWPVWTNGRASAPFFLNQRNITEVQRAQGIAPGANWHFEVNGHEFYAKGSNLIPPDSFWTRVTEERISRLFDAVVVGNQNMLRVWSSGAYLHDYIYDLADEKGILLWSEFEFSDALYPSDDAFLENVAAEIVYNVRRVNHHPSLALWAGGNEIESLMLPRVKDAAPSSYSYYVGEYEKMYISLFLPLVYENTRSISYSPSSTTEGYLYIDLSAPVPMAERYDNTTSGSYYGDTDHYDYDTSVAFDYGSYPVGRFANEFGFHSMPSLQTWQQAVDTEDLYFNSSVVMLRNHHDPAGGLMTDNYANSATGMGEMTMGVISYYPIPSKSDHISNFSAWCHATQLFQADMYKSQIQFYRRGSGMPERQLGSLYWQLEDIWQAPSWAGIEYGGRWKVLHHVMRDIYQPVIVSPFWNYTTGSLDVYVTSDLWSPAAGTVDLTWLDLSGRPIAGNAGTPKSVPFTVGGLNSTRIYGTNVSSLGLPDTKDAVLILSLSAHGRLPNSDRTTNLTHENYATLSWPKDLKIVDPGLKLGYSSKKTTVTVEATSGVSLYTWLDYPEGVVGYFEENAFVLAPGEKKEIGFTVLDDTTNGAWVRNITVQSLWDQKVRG
Method in brief: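 β-Mannosidase was purified from Aspergillus niger. Activity was read colorimetrically as p-nitrophenol release from the p-nitrophenyl glycoside substrate, expressed relative to untreated enzyme over a range of inhibitor concentrations. Kinetics were analysed by Lineweaver-Burk plot.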

| SMILES | Activity (Canavalia ensiformis) | Activity (Saccharomyces cerevisiae) | Activity (Prunus dulcis) | Activity [1] | Activity (Aspergillus niger) | Activity [2] | inhibition [3] |
| --- | --- | --- | --- | --- | --- | --- | --- |
| O[C@H]1[C@H]2[C@H](O)CCCN2C[C@H]1O | Active | – | – | – | – | – | – |
| OC[C@H]1N[C@H](CO)[C@@H](O)[C@@H]1O | – | Active | Active | – | – | – | – |
| OC[C@H]1NC[C@@H](O)[C@@H]1O | – | Active | Active | – | – | – | – |
| OC[C@H]1NC[C@@H](O)[C@@H](O)[C@@H]1O | Active | – | – | – | – | – | – |
| C[C@H]1N[C@H](CO)[C@@H](O)[C@@H]1O | inactive | inactive | inactive | Active | inactive | inactive | 50% |
